Laboratory results reported in ChEMBL document CHEMBL1255434, “Heat stress cognate 70 host protein as a potential drug target against drug resistance in hepatitis B virus” (Antimicrob Agents Chemother, 2010).
Values after ≈ are worked out from the molar mass of the structure shown. Active and inactive are the calls of the source. The calls are words filed in the database; no cut-off is given here.

Assays:
[1] = Decrease in HscA70-mRNA expression in Hepatitis B virus infected in human HepG2(2.2.15) cells at 5.9 uM after 24-36 hrs by RT-PCR analysis; type: functional, cell-based
Hepatitis B virus [2] = test: Antiviral activity against Hepatitis B virus infected in human HepG2(2.2.15) cells assessed as decrease in intracellular viral DNA level at 5.9 uM after 72 hrs by RT-PCR analysis; type: functional, organism-based
How it was run: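 HepG2.2.15 cells were treated at 5.9, 23.6, 94.5 and 378 μM and 1.51 mM for 72 h. Intracellular HBV DNA was measured by real-time PCR, with Hsc70 mRNA by RT-PCR in parallel. Amounts were expressed relative to untreated cells, set as 1. Dot blot was used as confirmation. Means and SD.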

Hepatitis B virus [3] = test: Antiviral activity against Hepatitis B virus infected in human HepG2(2.2.15) cells assessed as reduction in viral DNA level at 113 uM continuous exposure measured after 2 months by RT-PCR analysis
Hepatitis B virus [4] = test: Antiviral activity against lamivudine-resistant Hepatitis B virus infected in human Huh-7 cells assessed as suppression of viral replication at 1.51 mM after 24 hrs by RT-PCR analysis; type: functional; details: Huh-7, 24 h
How it was run: (§1)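 Huh-7 cells (10^5/well) were plated and incubated overnight. They were then transfected for 24 h with pcDNA3.1 carrying one HBV strain: Lamr (rtL180M+rtM204V), Advr (rtA181V+rtN236T) or Etvr (rtL180M+rtM204V+rtS202G). Medium was replaced with fresh medium containing 0.4 mg/ml (1.51 mM) for 24 h. Intracellular HBV DNA replicative intermediates were quantified by real-time PCR against untreated controls. Performed twice.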

Hepatitis B virus [5] = test: Antiviral activity against Hepatitis B virus infected in human HepG2(2.2.15) cells assessed as reduction in viral DNA level at 23.6 uM to 1.51 mM after 72 hrs by RT-PCR analysis; type: functional
How it was run: (§2)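 Dose-response in HepG2.2.15 cells: 5.9, 23.6, 94.5 and 378 μM and 1.51 mM for 72 h. Hsc70 mRNA by qRT-PCR and intracellular HBV DNA by real-time PCR, each expressed relative to untreated cells (=1). HBV DNA also checked by dot blot. EC50 from this curve.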

Hepatitis B virus [6] = test: Antiviral activity against drug-resistant chronic Hepatitis B virus infected patients assessed as reduction in viral DNA at 0.4 g/day, po for 12 months; type: functional
Hepatitis B virus [7] = test: Antiviral activity against Hepatitis B virus infected in human HepG2(2.2.15) cells assessed as reduction in viral DNA level at 113 uM continuous exposure measured after 7 months by RT-PCR analysis
[8] = Decrease in Luc mRNA expression in human sHepG2(2.2.15) cells expressing pLuc-3'UTR […] by RT-PCR analysis; type: functional, cell-based; parameters: scale not given: the % may be the effect or the level left; details: HepG2 2.2.15
[9] = Decrease in Hsc70- mRNA expression in Hepatitis B virus infected in human HepG2(2.2.15) cells at 1.51 mM after 72 hrs by RT-PCR analysis; type: functional, cell-based; how it was run: as §2
[10] = Decrease in Luc mRNA expression in human sHepG2(2.2.15) cells expressing pLuc-5'UTR after 24 hrs by RT-PCR analysis; type: functional, cell-based; details: HepG2 2.2.15
How it was run: (§3)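 HepG2.2.15 cells transfected 24 h with luciferase reporter pLuc (pcDNA3.0 backbone), pLuc-3′UTR or pLuc-5′UTR (Hsc70 UTR chimeras). Cells split into two dishes, incubated overnight, then given drug or dilution buffer. Total RNA taken 12 h later; Luc mRNA by real-time RT-PCR. Three experiments; means and SD.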

[11] = Cytotoxicity against human HepG2(2.2.15) cells assessed as cell survival at 113 uM continuous exposure measured after 7 months; details: hepg2 2.2.15, 5113.5 h
[12] = Decrease in wild type Luc mRNA expression in human HepG2(2.2.15) cells after 24 hrs by RT-PCR analysis; type: functional, cell-based; how it was run: as §3
Hepatitis B virus [13] = test: Antiviral activity against Hepatitis B virus infected in human HepG2(2.2.15) cells assessed as reduction in viral mRNA level at 1.51 mM for 12, 24 or 36 hrs by RT-PCR analysis; type: functional, organism-based
How it was run: (§4)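 HepG2.2.15 cells exposed to 0.4 mg/ml (1.51 mM) for 12, 24 or 36 h. Total RNA taken for HBV mRNA by one-step SYBR Green qRT-PCR; intracellular DNA isolated for HBV DNA by real-time PCR. Each value scaled to the mean of untreated cells set as 1.0. Three experiments; means and SD.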

Hepatitis B virus [14] = test: Antiviral activity against Hepatitis B virus infected in human HepG2(2.2.15) cells assessed as decrease in supernatant viral DNA level at 1.51 mM after 36 hrs by RT-PCR analysis; type: functional; parameters: scale not given: the % may be the effect or the level left
[15] = Cytotoxicity against human HepG2(2.2.15) cells assessed as cell killing by MTT assay; type: cell-based
How it was run: (§5)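 CC50 from MTT assay in HepG2.2.15 cells. Therapeutic ratio taken as CC50 over the anti-HBV EC50 from the 72 h dose-response measuring intracellular HBV DNA by real-time PCR.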

Hepatitis B virus [16] = test: Antiviral activity against entecavir-resistant Hepatitis B virus infected in human Huh-7 cells assessed as suppression of viral replication at 1.51 mM after 24 hrs by RT-PCR analysis; type: functional; details: Huh-7, 24 h; how it was run: as §1
HepG2 = test: Decrease in Hsc70- mRNA expression in human liver HepG2 cells at 0.23 to 0.94 mM after 24 hrs by RT-PCR analysis; type: functional, cell-based
How it was run: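 Hsc70 mRNA by one-step SYBR Green qRT-PCR after 24 h treatment at 0.0625 or 0.25 mg/ml (0.23 and 0.94 mM), relative to untreated cells. More than 5 experiments; means and SD.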

[17] = Cytotoxicity against human HepG2(2.2.15) cells assessed as cell growth at 1.51 mM after 36 hrs; type: cell-based; details: hepg2 2.2.15, 36 h, 1510 µM
How it was run: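 HepG2.2.15 cell growth followed during 36 h exposure to 0.4 mg/ml (1.51 mM), compared with untreated cells; experiment repeated twice.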

Hepatitis B virus [18] = test: Antiviral activity against Hepatitis B virus infected in human HepG2(2.2.15) cells assessed as reduction in viral DNA replicative intermediates at 23.6 uM to 1.51 mM after 24 hrs by RT-PCR analysis; type: functional
Hepatitis B virus [19] = test: Antiviral activity against Hepatitis B virus infected in human HepG2(2.2.15) cells assessed as reduction in viral DNA level by RT-PCR analysis; type: functional, organism-based
Hepatitis B virus [20] = test: Antiviral activity against adefovir-resistant Hepatitis B virus infected in human Huh-7 cells assessed as suppression of viral replication at 1.51 mM after 24 hrs by RT-PCR analysis; type: functional; details: Huh-7, 24 h; how it was run: as §1
[21] = Half life in human blood; type: ADME, tissue-based
[22] = Decrease in HscA90-mRNA expression in Hepatitis B virus infected in human HepG2(2.2.15) cells at 1.51 mM after 24 hrs by RT-PCR analysis; type: functional, cell-based
How it was run: (§6)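 HepG2.2.15 cells at 0.4 mg/ml (1.51 mM). HspA4 and Hsp90 mRNA measured as host reference genes by one-step SYBR Green qRT-PCR, alongside Hsc70 mRNA and HBV DNA.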

[23] = Decrease in Hsc70- mRNA expression in Hepatitis B virus infected in human HepG2(2.2.15) cells at 1.51 mM by RT-PCR analysis; type: functional, cell-based; details: TDE = time-dependent effect
Hepatitis B virus [24] = test: Antiviral activity against Hepatitis B virus infected in human HepG2(2.2.15) cells assessed as decrease in intracellular viral DNA level at 113 uM after 72 hrs by RT-PCR analysis in presence of adefovir; type: functional, organism-based
How it was run: (§7)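 HepG2.2.15 cells (HBV genome-transfected, MEM + 10% FBS) treated 72 h with drug alone or in two-drug combination. Entecavir 0.6 μg/ml (2.16 μM), adefovir 3 μg/ml (5.9 μM), lamivudine 3 μg/ml (13 μM), oxymatrine 30 μg/ml (113 μM). Intracellular HBV DNA by SYBR Green real-time PCR, relative to untreated. Experiment repeated twice; means and SD, Student's t test.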

Hepatitis B virus [25] = test: Antiviral activity against Hepatitis B virus infected in human HepG2(2.2.15) cells assessed as decrease in intracellular viral DNA level at 1.51 mM after 36 hrs by RT-PCR analysis; type: functional; details: HepG2 2.2.15, 36 h
How it was run: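 HepG2.2.15 cells (HBV full-genome transfected HepG2) in MEM with 10% FBS, exposed to 0.4 mg/ml (1.51 mM) for 36 h. Intracellular DNA (genomic plus HBV) isolated and HBV DNA quantified by SYBR Green real-time PCR. Values were normalised to the untreated-cell mean, set as 1.0. Run 3 times; means and SD.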

Hepatitis B virus [26] = test: Antiviral activity against Hepatitis B virus infected in human HepG2(2.2.15) cells assessed as decrease in intracellular viral DNA level at 113 uM after 72 hrs by RT-PCR analysis in presence of entecavir; type: functional, organism-based; how it was run: as §7
Hepatitis B virus [27] = test: Antiviral activity against Hepatitis B virus infected in human HepG2(2.2.15) cells assessed as reduction in viral DNA level at 1.51 mM for 12, 24 or 36 hrs by RT-PCR analysis; type: functional, organism-based; how it was run: as §4
Hepatitis B virus [28] = test: Antiviral activity against Hepatitis B virus infected in human HepG2(2.2.15) cells assessed as decrease in intracellular viral DNA level at 113 uM after 72 hrs by RT-PCR analysis; type: functional, organism-based; how it was run: as §7
[29] = Cytotoxicity against human HepG2(2.2.15) cells assessed as cell survival at 113 uM continuous exposure measured after 2 months; details: hepg2 2.2.15, 1461 h
HepG2 2.2.15 = test: Reduction in Hsc70 mRNA half-life in Hepatitis B virus infected in human HepG2(2.2.15) cells at 1.51 mM after 24 hrs by RT-PCR analysis; type: functional; details: HepG2 2.2.15, 24 h
How it was run: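 HepG2.2.15 cells treated or not with 0.4 mg/ml (1.51 mM) for 24 h, then actinomycin D 5 μg/ml added to block transcription. RNA harvested at intervals; Hsc70 mRNA by real-time RT-PCR, normalized to GAPDH. Percent remaining plotted against time to estimate T1/2. Repeated twice.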

[30] = Decrease in Hsc70-protein expression in Hepatitis B virus infected in human HepG2(2.2.15) cells at 1.51 mM after 24 hrs by flow-cytometric assay; type: functional, cell-based
How it was run: (§8)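 HepG2.2.15 cells treated 24 h at 0.4 mg/ml (1.51 mM). Western blot: RIPA lysates with PMSF and protease inhibitors, SDS-PAGE, PVDF, 5% milk/TBST block 1 h at 37°C, mouse anti-Hsc70 monoclonal, HRP secondary, ECL. Flow cytometry: rabbit anti-Hsc70 with Cy5-labelled anti-rabbit secondary. Five experiments per assay.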

Hepatitis B virus [31] = test: Antiviral activity against Hepatitis B virus infected in human HepG2(2.2.15) cells assessed as reduction in genomic viral DNA at 23.6 uM to 1.51 mM after 24 hrs by RT-PCR analysis; type: functional; parameters: scale not given: the % may be the effect or the level left
[32] = Therapeutic index, ratio of CC50 for human sHepG2(2.2.15) cells to IC50 for Hepatitis B virus; type: cell-based; details: HepG2 2.2.15 cells; how it was run: as §5
[33] = Decrease in HscA4-mRNA expression in Hepatitis B virus infected in human HepG2(2.2.15) cells at 1.51 mM after 24 hrs by RT-PCR analysis; type: functional, cell-based; how it was run: as §6
[34] = Decrease in Hsc70-protein expression in Hepatitis B virus infected in human HepG2(2.2.15) cells at 1.51 mM after 24 hrs by Western blot analysis; type: functional, cell-based; how it was run: as §8

Nc1ncnc2c1ncn2CCOCP(=O)(O)O
Activity [1]: inactive
Activity (Hepatitis B virus [2]): Active

O=C1CCC[C@@H]2[C@H]3CCC[N+]4([O-])CCC[C@@H](CN12)[C@@H]34 (stereo partly specified) [OXYMATRINE]
Activity (Hepatitis B virus [3]): Active
inhibition at 1510 µM (Hepatitis B virus [4]): 62%
inhibition (INH) (Hepatitis B virus [5]): 43%
log10cfu (Hepatitis B virus [6]): 1.5
Activity (Hepatitis B virus [7]): Active
Activity [8]: 50%
Activity [9]: inactive
Activity [10]: inactive
Activity [11]: Non-toxic
Activity [12]: inactive
Activity (Hepatitis B virus [13]): inactive
Activity (Hepatitis B virus [14]): 60%
MTT [15]: 3.12 mg/mL
inhibition at 1510 µM (Hepatitis B virus [16]): 62%
Activity (HepG2): Active
Activity [17]: Non-toxic
inhibition (INH) (Hepatitis B virus [18]): 75%
EC50 (Hepatitis B virus [19]): 31 mg/L (≈ 117 µM)
inhibition at 1510 µM (Hepatitis B virus [20]): 62%
half-life [21]: 2.4 h
Activity [22]: inactive
Activity [23]: tde
Activity (Hepatitis B virus [24]): Active
inhibition at 1510 µM (Hepatitis B virus [25]): 62%
Activity (Hepatitis B virus [26]): Active
Activity (Hepatitis B virus [27]): Active
Activity (Hepatitis B virus [28]): Active
Activity [29]: Non-toxic
inhibition at 1510 µM (HepG2 2.2.15): 50%
Activity [30]: Active
Activity (Hepatitis B virus [31]): 54%
selectivity ratio [32]: > 100
Activity [33]: inactive
Activity [34]: Active
